Screening results as filed in PubChem BioAssay.
This is one part of a sample in which hits are shown more often than they occur.
CHOP inh = CHOP inhibition in unfolded protein response; CHO-K1 CHOP-promoter luciferase, tunicamycin-induced, 15-18 h; inhibition, % at 10 µM; 220,000 tested, 3.8% active; AID 2732;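 active = compounds that reduced the stress-induced luciferase reporter signal by more than about 70% of percent inhibition, limit read from the data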;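 note: 0% = tunicamycin plus vehicle and 100% = wells without tunicamycin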
Fh CTSL1 inh = blocks F. hepatica cathepsin L1 in PFM18AAP counter-screen. recombinant F. hepatica cathepsin L1, Z-Leu-Arg-MCA fluorescence. inhibition, % at 5.96 µM. 300,000 tested, 0.49% active;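 active = inhibition above the mean of all tested compounds plus 3 SD, set per screening campaign, cut at about 17% in these data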;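 note: 0% = plate median of test compound wells and 100% = 1 µM Z-Phe-Ala-diazomethylketone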
UCH37 inh = human UCH37 deubiquitinating enzyme inhibition; Q9Y5K5; purified proteasome/UCH37, Ub-AMC cleavage fluorescence; inhibition, % (concentration not given with the values); 330,000 tested, 0.33% active;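 active = mean inhibition over replicate wells above about 20%, limit read from the data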;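 note: 0% = compound-free wells with enzyme and 100% = wells lacking proteasome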
Target sequence (Q9Y5K5 whole entry, looked up): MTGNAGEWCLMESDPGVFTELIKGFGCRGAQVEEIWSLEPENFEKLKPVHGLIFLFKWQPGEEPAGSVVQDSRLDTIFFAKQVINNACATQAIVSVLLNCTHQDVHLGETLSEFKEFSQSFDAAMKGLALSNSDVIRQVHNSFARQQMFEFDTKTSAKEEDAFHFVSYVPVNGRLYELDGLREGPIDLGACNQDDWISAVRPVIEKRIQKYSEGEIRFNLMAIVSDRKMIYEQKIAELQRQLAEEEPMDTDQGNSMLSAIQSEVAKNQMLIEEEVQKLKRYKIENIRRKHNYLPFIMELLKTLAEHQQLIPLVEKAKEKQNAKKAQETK
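Material: human UCH37 enzyme supplied as purified proteasome complex / Amount: 0.15 nM proteasome as dispensed / Buffer or medium: pH 7.4 Tris-HCl (50 mM) with ovalbumin, ATP-MgCl2, DTT / Times: preincubation 30 min, reaction 25 min, room temperature / Technique: AMC fluorescence from Ub-AMC cleavage, excitation 355 nm, emission 460 nm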
XBP1 UPR activ = adaptive UPR (XBP1) activation | AID 463104 | 330,000 tested, 0.33% active | activation, % at 20 µM | CHO-XBP1 luciferase reporter, IRE1-XBP1 UPR activation, luminescence; percent of tunicamycin response, DMSO as zero;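 active = versus positive control, 20 µM dose yields 30% or more activation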;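 note: 100% = tunicamycin at 10 µg/mL and 0% = DMSO only wells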
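Signal: luciferase luminescence; Assay system: CHO-XBP1 luciferase reporter cells; Amount: one thousand reporter cells per well; Dosing: 20 µM single concentration, DMSO 1%; Benchmarks: high control tunicamycin 10 µg/mL final, low control DMSO vehicle only; Schedule: 6 h compound exposure at 37 °C, 5% CO2; Evaluation: percent activation relative to tunicamycin reference.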
CHOP UPR activ = activators of apoptotic arm of unfolded protein response (CHOP) | 330,000 tested, 0.34% active | CHO-CHOP luciferase reporter, UPR activation, luminescence; percent of tunicamycin response over DMSO baseline | activation, % at 10 µM;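 active = at 10 µM dose, activation of 40% or more, normalized to positive control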;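 note: 100% = tunicamycin at 10 µg/mL and 0% = DMSO alone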
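Dosing – one dose, 10 µM in 0.5% DMSO · System – CHO-CHOP cells, stable luciferase reporter of PERK-eIF2a-CHOP signalling · Input – 500 cells/well · Control set – tunicamycin 10 µg/mL final as positive, DMSO-only wells as negative · Timing – 6 h compound treatment, 37 °C · Measure – % activation vs tunicamycin · Technique – luminescence read with Steady-Glo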
Active calls of the source: *; / = no result given.

SMILES	CHOP inh	Fh CTSL1 inh	UCH37 inh	XBP1 UPR activ	CHOP UPR activ
O=P(Nc1cccc(F)c1)(Oc1ccccc1F)Oc1ccccc1F	76*	0	4	-2	4
CC(=NN=C(N)N)c1ccccc1	/	/	5	/	/
CC(O)(CS(=O)(=O)c1cccc(C(F)(F)F)c1)C(=O)Nc1cccc(C(F)(F)F)c1 (configuration not stated)	72*	3	0	-1	-2
O=C(CSC1c2ccccc2-c2ccccc21)NN=Cc1ccc(C(=O)O)cc1	/	/	2	/	/
COC(=O)C(O)(c1ccc(NC(=S)NC(=O)c2ccc(Cl)cc2Cl)cc1)C(F)(F)F (configuration not stated)	71*	2	4	3	1
CC(C)C[C@H]1C(=O)N2CCCC2[C@]2(O)O[C@](NC(=O)[C@@H]3C=C4c5cccc6[nH]cc(c56)CC4N(C)C3)(C(C)C)C(=O)N12 (some centres not stated)	29	31*	-17	-5	0
CCC(C)C1N=C(c2ccccc2)c2cc(Cl)ccc2N(CC(=O)NCc2ccco2)C1=O (configuration not stated)	88*	3	7	2	-1
C[C@@H]1C[C@H]2OC(=O)C3(CO3)[C@H]2[C@H](O)[C@]2(C)C(=O)C3OC3[C@@H]12 (some centres not stated)	106*	-1	/	-4	37
COc1cc2[nH]c(=O)n(-c3ccccc3)c(=O)c2cc1OC	-2	-2	-24	-2	0
CCCC(C)n1[nH]c(=O)c2c1NC(=O)CSC2c1ccc(OC)cc1 (configuration not stated)	8	-2	20*	-3	-4
CCOC(=O)C1=C(N)Oc2cc(C)oc(=O)c2C12C(=O)N1c3c(cccc32)C(C)=CC1(C)C (configuration not stated)	14	3	3	1	-1
CC(C)C(=O)c1cn(Cc2ccccc2C#N)c2ccccc12	77*	2	-6	-7	-3
COc1cc2c(cc1OC)[C@@H]1C(=O)c3ccc4c(c3O[C@@H]1CO2)C[C@H](C(C)C)O4	78*	0	/	-4	8
ON1C2CCCCC2N(O)C1c1ccccc1 (configuration not stated)	89*	2	-2	-5	-1
O=[N+]([O-])c1cccc(O)c1	/	/	3	2	3
C[C@@H]1O[C@@H](O[C@@H]2C=C3CCC4C(CC[C@]5(C)[C@@H](c6ccc(=O)oc6)CC[C@]45O)[C@@]3(C)CC2)[C@H](O)[C@H](O)[C@H]1O (some centres not stated)	/	25*	0	-7	-2
c1ccc(C2N3CCCN23)cc1 (configuration not stated)	20	-12	1	-1	-2
C=CCN1C(=O)/C(=C/c2cccs2)C(=O)NC1=S	80*	1	3	/	/
C[Se]C[C@H](N)C(=O)O	-5	/	/	/	/
CCCNC(=O)N1[C@H]2CC[C@@H]1C(C(=O)OC)=C(c1ccc(F)cc1F)C2	/	/	2	7	0
C[C@H]1CCC/C=C/[C@@H]2C[C@H](O)C[C@H]2[C@H](O)/C=C/C(=O)O1	/	4	5	12	115*
C[C@H]1CCCC=CC2C[C@H](O)CC2[C@H](O)C=CC(=O)O1 (some centres not stated)	/	/	0	/	/
COc1ccc2c(c1)C13CCCCC1C(C2)N(C)CC3 (configuration not stated)	-7	/	/	/	/
CCc1ccc(N2C(=O)NC(=O)/C(=C/c3cccn3CCOc3ccc(C(C)CC)cc3)C2=O)cc1 (configuration not stated)	86*	4	0	22	23
O=C(NN=CC1C(=O)NC(=S)N(c2ccccc2)C1=O)c1cc(Br)c(O)c(Br)c1 (configuration not stated)	/	/	-1	/	/
COc1ccc(C(=O)N2CCC3(CC2)OCCO3)cc1	/	-4	1	-2	3
CC(=O)Nc1ccc([As](=O)(O)c2ccc([N+](=O)[O-])cc2)cc1	17	9	-2	-1	-1
